This note sets out measurements from ChEMBL document CHEMBL4304834, “3-Amino-chromanes and Tetrahydroquinolines as Selective 5-HT2B, 5-HT7, or σ1 Receptor Ligands” (ACS Med Chem Lett, 2019).

What all share (assay type): cell-based
Assay [1] deals with T1, Alpha-2C adrenergic receptor (Homo sapiens, UniProt P18825).
T1 sequence (P18825 whole entry): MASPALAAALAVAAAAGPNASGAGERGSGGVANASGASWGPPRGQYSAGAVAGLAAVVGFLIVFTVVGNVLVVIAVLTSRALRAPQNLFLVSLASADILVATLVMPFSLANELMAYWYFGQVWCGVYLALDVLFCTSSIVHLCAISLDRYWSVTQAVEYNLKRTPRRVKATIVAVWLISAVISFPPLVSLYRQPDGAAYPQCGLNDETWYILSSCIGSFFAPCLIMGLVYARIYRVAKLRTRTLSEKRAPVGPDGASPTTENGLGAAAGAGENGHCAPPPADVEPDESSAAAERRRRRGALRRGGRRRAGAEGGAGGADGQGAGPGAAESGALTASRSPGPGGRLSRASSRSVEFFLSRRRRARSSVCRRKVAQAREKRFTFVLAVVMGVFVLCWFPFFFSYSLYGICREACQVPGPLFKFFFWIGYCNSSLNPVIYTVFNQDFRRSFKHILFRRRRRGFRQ
Briefly: Displacement of [3H]-Rauwolscine from human recombinant adrenergic Alpha2C receptor expressed in stable MDCK cells after 90 mins by microbeta scintillation counting method. In outline:
(§1)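 Radioligand binding was run by the NIMH Psychoactive Drug Screening Program. Compounds were first screened at 10 μM. Those giving ≥50% binding were taken to full competition curves. Ki is reported as pKi from a sigmoidal curve fit of triplicate measurements in a single experiment; the error is the curve-fit error.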
On the technique in general: Loss of bound radioactivity is the signal in a displacement assay; it reports binding, not function.

In assay [2] the target is Kappa-type opioid receptor (Homo sapiens, UniProt P41145). Description: Displacement of [3H]-U69593 from human recombinant KOR receptor expressed in stable HEK cells after 90 mins by microbeta scintillation counting method. In outline: as §1
Kappa-type opioid receptor, sequence (P41145 whole entry): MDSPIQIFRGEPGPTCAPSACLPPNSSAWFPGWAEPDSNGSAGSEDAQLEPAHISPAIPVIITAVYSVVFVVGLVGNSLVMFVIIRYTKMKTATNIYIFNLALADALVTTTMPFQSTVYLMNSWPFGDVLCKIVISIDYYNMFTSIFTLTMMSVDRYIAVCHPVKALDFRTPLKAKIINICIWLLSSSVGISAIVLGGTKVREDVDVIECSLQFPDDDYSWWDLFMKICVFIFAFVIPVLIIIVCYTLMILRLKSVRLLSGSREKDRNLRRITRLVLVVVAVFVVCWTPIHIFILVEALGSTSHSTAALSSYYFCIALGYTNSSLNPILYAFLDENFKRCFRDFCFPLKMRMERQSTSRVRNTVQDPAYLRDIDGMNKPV
Assay [3] concerns the target 5-hydroxytryptamine receptor 1D (Homo sapiens, UniProt P28221). Description: Displacement of [3H]5-CT from human recombinant 5-HT1D receptor transiently expressed in HEKT cells at 10 uM after 90 mins by microbeta scintillation counting method relative to control.
The target of another assay is Histamine H1 receptor (Homo sapiens, UniProt P35367). Description: Displacement of [3H]-Pyrilamine from human recombinant histamine H1 receptor expressed in stable HEK cells after 90 mins by microbeta scintillation counting method. In outline: as §1
Histamine H1 receptor, sequence (P35367 whole entry): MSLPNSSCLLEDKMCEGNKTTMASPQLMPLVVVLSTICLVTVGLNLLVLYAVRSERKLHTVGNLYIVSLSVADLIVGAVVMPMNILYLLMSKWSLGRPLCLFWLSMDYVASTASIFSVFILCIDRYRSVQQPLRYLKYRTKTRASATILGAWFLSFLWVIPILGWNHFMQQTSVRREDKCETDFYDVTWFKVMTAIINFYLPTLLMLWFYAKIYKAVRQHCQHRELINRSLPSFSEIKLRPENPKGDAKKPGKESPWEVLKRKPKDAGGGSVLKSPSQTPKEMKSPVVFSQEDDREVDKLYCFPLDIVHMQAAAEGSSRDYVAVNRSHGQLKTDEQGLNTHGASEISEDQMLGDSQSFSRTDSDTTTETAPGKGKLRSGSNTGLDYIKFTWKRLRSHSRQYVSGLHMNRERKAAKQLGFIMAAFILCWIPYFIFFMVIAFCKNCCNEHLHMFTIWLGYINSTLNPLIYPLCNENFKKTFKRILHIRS
The target in assay [4] is T2, 5-hydroxytryptamine receptor 3A (Homo sapiens, UniProt P46098).
T2 sequence (P46098 whole entry): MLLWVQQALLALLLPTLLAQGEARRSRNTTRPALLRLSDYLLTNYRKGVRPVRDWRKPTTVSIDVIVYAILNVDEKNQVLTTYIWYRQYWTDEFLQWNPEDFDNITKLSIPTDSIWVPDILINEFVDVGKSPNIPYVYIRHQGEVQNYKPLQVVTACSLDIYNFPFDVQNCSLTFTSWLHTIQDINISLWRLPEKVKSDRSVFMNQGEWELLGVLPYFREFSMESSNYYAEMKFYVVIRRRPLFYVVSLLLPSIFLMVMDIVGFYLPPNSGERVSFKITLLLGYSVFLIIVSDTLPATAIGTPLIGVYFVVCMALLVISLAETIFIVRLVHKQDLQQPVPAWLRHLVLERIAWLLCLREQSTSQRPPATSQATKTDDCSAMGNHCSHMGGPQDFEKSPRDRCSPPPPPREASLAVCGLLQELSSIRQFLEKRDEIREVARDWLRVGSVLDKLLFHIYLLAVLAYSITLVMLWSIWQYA
Description: Displacement of [3H]-GR65630 from human recombinant 5-HT3 receptor expressed in HEKT cells after 90 mins by microbeta scintillation counting method. In outline:
(§2)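 Radioligand binding run by the NIMH Psychoactive Drug Screening Program. […] Otherwise Ki comes from sigmoidal curve fits of triplicate measurements in a single experiment, or is averaged over repeated experiments each run in triplicate.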

Assay [5] addresses 5-hydroxytryptamine receptor 6 (Homo sapiens, UniProt P50406). Briefly: Displacement of [3H]-LSD from human recombinant 5-HT6 receptor expressed in stable HEK cells at 10 uM after 90 mins by microbeta scintillation counting method relative to control. In outline:
as §2

Assay [6] addresses T3, Muscarinic acetylcholine receptor M2 (Homo sapiens, UniProt P08172).
T3 sequence (P08172 whole entry): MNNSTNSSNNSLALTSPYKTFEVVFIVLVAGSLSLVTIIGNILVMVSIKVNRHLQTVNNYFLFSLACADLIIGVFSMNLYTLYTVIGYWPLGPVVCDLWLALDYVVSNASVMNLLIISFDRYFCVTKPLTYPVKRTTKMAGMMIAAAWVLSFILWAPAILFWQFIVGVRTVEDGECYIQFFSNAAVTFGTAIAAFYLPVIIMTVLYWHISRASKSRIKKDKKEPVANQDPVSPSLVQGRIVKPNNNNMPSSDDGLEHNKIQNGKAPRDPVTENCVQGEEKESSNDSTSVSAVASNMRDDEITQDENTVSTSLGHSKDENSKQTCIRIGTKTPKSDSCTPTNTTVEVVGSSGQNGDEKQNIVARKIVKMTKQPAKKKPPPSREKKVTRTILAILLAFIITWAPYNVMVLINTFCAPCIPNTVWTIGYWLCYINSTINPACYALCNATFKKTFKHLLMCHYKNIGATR
Description: Displacement of [3H]-QNB/[3H]-NMS from human recombinant Muscarinic acetylcholine M2 receptor expressed in stable CHO cells after 90 mins by microbeta scintillation counting method. In outline:
as §1

In assay [7] the target is 5-hydroxytryptamine receptor 1E (Homo sapiens, UniProt P28566). Briefly: Displacement of [3H]-HT from human recombinant 5-HT1E receptor expressed in stable HEK cells at 10 uM after 90 mins by microbeta scintillation counting method relative to control. In outline: as §2
5-hydroxytryptamine receptor 1E, sequence (P28566 whole entry): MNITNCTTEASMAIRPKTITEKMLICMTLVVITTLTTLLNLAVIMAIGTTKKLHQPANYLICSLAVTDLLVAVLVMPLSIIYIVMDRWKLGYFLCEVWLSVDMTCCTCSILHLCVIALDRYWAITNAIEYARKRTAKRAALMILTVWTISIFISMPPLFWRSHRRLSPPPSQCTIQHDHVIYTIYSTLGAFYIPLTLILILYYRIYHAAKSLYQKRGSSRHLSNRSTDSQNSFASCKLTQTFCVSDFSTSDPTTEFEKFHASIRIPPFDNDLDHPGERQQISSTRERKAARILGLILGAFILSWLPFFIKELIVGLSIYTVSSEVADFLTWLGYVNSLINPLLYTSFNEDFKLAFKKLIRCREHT
Assay [8] addresses T4, Muscarinic acetylcholine receptor M1 (Homo sapiens, UniProt P11229).
T4 sequence (P11229 whole entry): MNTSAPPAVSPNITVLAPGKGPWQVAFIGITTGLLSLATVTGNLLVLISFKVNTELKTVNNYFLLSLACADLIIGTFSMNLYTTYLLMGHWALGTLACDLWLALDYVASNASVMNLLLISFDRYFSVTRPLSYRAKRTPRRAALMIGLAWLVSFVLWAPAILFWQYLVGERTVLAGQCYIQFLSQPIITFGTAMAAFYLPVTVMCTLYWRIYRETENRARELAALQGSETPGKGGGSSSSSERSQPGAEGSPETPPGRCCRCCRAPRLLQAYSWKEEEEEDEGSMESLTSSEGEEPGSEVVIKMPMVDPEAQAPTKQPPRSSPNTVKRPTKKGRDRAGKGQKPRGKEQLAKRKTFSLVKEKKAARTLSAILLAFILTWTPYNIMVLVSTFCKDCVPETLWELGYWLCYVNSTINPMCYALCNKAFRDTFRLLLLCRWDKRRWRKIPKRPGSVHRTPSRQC
Briefly: Displacement of [3H]-QNB/[3H]-NMS from human recombinant Muscarinic acetylcholine M1 receptor expressed in stable CHO cells after 90 mins by microbeta scintillation counting method. In outline:
as §1

The target in another assay is D(2) dopamine receptor (Homo sapiens, UniProt P14416). Description: Displacement of [3H]-N-methylspiperone from human recombinant dopamine D2 receptor expressed in stable fibroblast cells at 10 uM after 90 mins by microbeta scintillation counting method relative to control. In outline: as §2
D(2) dopamine receptor, sequence (P14416 whole entry): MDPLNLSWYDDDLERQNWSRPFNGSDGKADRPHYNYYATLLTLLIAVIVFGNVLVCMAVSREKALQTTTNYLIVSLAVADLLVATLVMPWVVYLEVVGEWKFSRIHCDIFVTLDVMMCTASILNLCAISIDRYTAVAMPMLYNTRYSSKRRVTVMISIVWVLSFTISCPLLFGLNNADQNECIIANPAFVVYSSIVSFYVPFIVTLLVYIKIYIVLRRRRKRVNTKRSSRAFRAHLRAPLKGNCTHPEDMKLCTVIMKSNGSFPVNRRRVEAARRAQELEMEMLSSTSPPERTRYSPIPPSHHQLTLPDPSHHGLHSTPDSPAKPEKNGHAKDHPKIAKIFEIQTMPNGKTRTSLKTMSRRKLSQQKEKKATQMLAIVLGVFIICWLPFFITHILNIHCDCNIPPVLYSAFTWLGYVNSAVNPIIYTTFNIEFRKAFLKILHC
Another assay addresses Histamine H3 receptor (Homo sapiens, UniProt Q9Y5N1). Description: Displacement of [3H]-alpha-methylhistamine from human recombinant histamine H3 receptor expressed in Flp-In HEK cells after 90 mins by microbeta scintillation counting method. In outline: as §1

5-hydroxytryptamine receptor 1D, sequence (P28221 whole entry): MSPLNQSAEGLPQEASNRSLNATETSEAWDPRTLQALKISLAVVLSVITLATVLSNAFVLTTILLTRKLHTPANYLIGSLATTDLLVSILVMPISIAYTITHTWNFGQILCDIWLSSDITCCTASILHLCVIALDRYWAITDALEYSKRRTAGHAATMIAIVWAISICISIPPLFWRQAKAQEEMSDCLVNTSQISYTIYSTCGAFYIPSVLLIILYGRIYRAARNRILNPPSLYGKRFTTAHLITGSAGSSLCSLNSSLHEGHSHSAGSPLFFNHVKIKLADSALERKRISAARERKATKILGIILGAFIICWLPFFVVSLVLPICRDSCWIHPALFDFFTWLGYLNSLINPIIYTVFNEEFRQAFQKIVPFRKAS
Histamine H3 receptor, sequence (Q9Y5N1 whole entry): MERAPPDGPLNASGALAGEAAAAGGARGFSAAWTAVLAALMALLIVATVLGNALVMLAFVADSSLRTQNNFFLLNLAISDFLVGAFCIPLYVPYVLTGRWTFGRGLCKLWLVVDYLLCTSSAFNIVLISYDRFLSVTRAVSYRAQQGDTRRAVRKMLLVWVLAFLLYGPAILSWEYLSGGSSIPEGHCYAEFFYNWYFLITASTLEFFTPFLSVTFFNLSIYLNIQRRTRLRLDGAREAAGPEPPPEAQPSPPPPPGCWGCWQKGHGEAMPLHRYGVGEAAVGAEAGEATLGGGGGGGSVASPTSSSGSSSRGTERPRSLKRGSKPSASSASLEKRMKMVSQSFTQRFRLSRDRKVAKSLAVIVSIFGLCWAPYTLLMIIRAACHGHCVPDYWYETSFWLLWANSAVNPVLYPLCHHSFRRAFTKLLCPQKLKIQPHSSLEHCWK
5-hydroxytryptamine receptor 6, sequence (P50406 whole entry): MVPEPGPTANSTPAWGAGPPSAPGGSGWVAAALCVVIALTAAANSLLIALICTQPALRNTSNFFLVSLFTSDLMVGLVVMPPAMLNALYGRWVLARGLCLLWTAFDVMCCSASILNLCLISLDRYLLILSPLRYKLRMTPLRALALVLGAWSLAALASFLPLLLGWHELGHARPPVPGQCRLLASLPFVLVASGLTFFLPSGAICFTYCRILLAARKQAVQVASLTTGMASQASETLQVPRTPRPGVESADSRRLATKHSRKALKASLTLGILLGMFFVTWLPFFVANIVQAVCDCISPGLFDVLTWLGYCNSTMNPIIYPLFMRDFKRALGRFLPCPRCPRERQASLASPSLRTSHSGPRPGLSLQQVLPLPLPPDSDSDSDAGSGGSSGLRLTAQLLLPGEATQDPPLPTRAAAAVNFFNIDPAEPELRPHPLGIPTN

As usually defined, the Ki is the dissociation constant of the complex between target and ligand, obtained from inhibition or displacement. A word on the inhibition: it is the drop in the measured response relative to a control, in per cent. Take `COc1cc(OC)c2c(c1)OC[C@@]1(C)NCC[C@@H]21` (racemic): the Ki (in [1]; in assay [2]; at Histamine H1 receptor; in assay [4]; in assay [6]; in assay [8]) was greater than 10 µM each time. Further, the inhibition (in assay [3]; in assay [5]; in assay [7]; at D(2) dopamine receptor) was less than 50% throughout.
Turning to `C[C@@]12CN(c3ccccc3)c3ccccc3[C@@H]1CCN2` (racemic), the Ki in assay [1] was 1 µM; in assay [2], greater than 10 µM; at Histamine H1 receptor it was greater than 10 µM; in assay [4], greater than 10 µM; in assay [6], greater than 10 µM; in assay [8] it was greater than 10 µM.
As for `CC[C@H]1c2ccccc2N(c2ccccc2)C[C@@]1(C)N` (racemic), the Ki in [1] was greater than 10 µM; in [2] it was greater than 10 µM; on Histamine H1 receptor, greater than 10 µM; in assay [4], greater than 10 µM; at Histamine H3 receptor, 3.98 µM; in assay [6] it was greater than 10 µM. Moreover, the Ki in assay [8] was greater than 10 µM.
Turning to `CC[C@H]1c2cc(C)ccc2OC[C@@]1(C)N` (racemic), the Ki (in assay [1]; in [2]; at Histamine H1 receptor; in assay [4]; on Histamine H3 receptor; in [6]) was greater than 10 µM each time. Also, the Ki in [8] is greater than 10 µM. Further, the inhibition (in [3]; in [5]; in assay [7]; at D(2) dopamine receptor) was less than 50% throughout.
Regarding `CC[C@H]1c2cc(OC)ccc2CC[C@@]1(C)N` (racemic), the Ki is greater than 10 µM in [1]; 0.316 µM in [2]; 3.16 µM on Histamine H1 receptor; greater than 10 µM in assay [4]; greater than 10 µM at Histamine H3 receptor; greater than 10 µM in assay [6]. Moreover, the Ki in assay [8] is greater than 10 µM. The inhibition (in assay [3]; in assay [5]; in assay [7]; at D(2) dopamine receptor) was less than 50% each time.
